{"source": "ChEMBL document CHEMBL1149174", "about": "“Synthesis and structure-activity relationship of acrylamides as KCNQ2 potassium channel openers” (J Med Chem, 2004)"}
{"target": "Potassium voltage-gated channel subfamily KQT member 2 (Mus musculus) (UniProt Q9Z351)", "sequence (Q9Z351 whole entry)": "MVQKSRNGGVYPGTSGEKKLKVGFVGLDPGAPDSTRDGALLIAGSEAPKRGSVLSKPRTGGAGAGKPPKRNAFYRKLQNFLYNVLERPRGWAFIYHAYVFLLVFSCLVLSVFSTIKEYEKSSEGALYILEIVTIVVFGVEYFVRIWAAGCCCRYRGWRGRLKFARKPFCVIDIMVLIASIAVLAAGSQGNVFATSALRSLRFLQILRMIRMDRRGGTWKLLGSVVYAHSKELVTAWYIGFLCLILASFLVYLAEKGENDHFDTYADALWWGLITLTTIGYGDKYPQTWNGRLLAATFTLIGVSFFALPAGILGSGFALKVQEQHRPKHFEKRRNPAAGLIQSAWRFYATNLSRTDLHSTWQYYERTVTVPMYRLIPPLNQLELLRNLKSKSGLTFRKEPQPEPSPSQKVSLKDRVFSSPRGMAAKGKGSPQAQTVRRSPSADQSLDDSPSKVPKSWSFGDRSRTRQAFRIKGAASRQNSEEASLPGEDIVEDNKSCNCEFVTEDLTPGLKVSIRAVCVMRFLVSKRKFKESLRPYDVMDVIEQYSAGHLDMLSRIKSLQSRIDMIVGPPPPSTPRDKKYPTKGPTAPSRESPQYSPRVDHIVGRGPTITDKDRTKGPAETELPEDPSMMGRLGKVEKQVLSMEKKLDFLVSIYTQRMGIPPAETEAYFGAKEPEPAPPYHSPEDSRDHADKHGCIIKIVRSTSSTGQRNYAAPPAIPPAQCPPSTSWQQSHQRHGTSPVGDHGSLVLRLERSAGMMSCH", "assay": "Ability to open cloned mKCNQ2 channel expressed in Xenopus laevis oocytes at 10 uM expressed as percent of compound-free control current at -40 mV", "assay_type": "functional, cell-based", "details": "Oocyte", "procedure,_shortened": "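Two-electrode voltage clamp of Xenopus laevis oocytes injected with ~50 nL mKCNQ2 cRNA, kept at 17 °C in ND96 (mM: NaCl 90, KCl 1.0, CaCl2 1.0, MgCl2 1.0, HEPES 5.0, pH 7.5) with 5% horse serum and penicillin/streptomycin. Holding potential -90 mV, 10 mV steps from -80 to +40 mV. Current at -40 mV with 10 μM compound taken as % of compound-free control; mean ± SEM of ≥5 oocytes.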", "units": {"KCNQ2 current at -40 mV as percent of compound-free control": "%"}}
{"compound": "C[C@H](NC/C=C/c1ccccc1)c1cccc(N2CCOCC2)c1", "KCNQ2 current at -40 mV as percent of compound-free control": 98}
{"compound": "C[C@H](NC(=O)/C=C/c1ccc(F)cc1F)c1cccc(N2CCOCC2)c1", "KCNQ2 current at -40 mV as percent of compound-free control": 124}
{"compound": "COc1ccc(/C=C/C(=O)N[C@@H](C)c2cccc(N3CCOCC3)c2)cc1", "KCNQ2 current at -40 mV as percent of compound-free control": 140}
{"compound": "C[C@H](NC(=O)/C=C/c1cccc(F)c1)c1cccc(N2CCOCC2)c1", "KCNQ2 current at -40 mV as percent of compound-free control": 127}
{"compound": "C[C@@H](c1cccc(N2CCOCC2)c1)N(C)C(=O)/C=C/c1ccccc1", "KCNQ2 current at -40 mV as percent of compound-free control": 72}
{"compound": "COc1ccc([C@H](C)NC(=O)/C=C/c2ccccc2)cc1N1CCOCC1", "KCNQ2 current at -40 mV as percent of compound-free control": 96}
{"compound": "CC1=C(C(=O)N[C@@H](C)c2cccc(N3CCOCC3)c2)Cc2ccccc21", "KCNQ2 current at -40 mV as percent of compound-free control": 101}
{"compound": "COc1ccccc1/C=C/C(=O)N[C@@H](C)c1cccc(N2CCOCC2)c1", "KCNQ2 current at -40 mV as percent of compound-free control": 99}
{"compound": "COc1cccc(/C=C/C(=O)N[C@@H](C)c2cccc(N3CCOCC3)c2)c1", "KCNQ2 current at -40 mV as percent of compound-free control": 132}
{"compound": "C[C@H](NC(=O)/C=C/c1ccccc1F)c1cccc(N2CCOCC2)c1", "KCNQ2 current at -40 mV as percent of compound-free control": 121}
{"compound": "C[C@H](NC(=O)/C=C/c1ccccc1)c1cccc(N2CC3CC2CO3)c1", "note": "(stereo partly specified)", "KCNQ2 current at -40 mV as percent of compound-free control": 104}
{"compound": "C[C@H](NC(=O)/C=C/c1ccccc1)c1cccc(N2CCCOCC2)c1", "KCNQ2 current at -40 mV as percent of compound-free control": 110}
{"compound": "C[C@H](NC(=O)CCc1ccccc1)c1cccc(N2CCOCC2)c1", "KCNQ2 current at -40 mV as percent of compound-free control": 105}
{"compound": "C[C@H](NC(=O)/C=C/c1ccc(F)cc1)c1ccc(F)c(N2CCOCC2)c1", "KCNQ2 current at -40 mV as percent of compound-free control": 142}
{"compound": "C[C@H](NC(=O)/C=C/c1ccc(F)cc1)c1cccc(N2CCOCC2)c1", "KCNQ2 current at -40 mV as percent of compound-free control": 88}
{"compound": "O=C(/C=C/c1ccccc1)NCc1cccc(N2CCOCC2)c1", "KCNQ2 current at -40 mV as percent of compound-free control": 110}
{"compound": "CC1CN(c2cccc([C@H](C)NC(=O)/C=C/c3ccc(F)cc3)c2)CC(C)O1", "note": "(stereo partly specified)", "KCNQ2 current at -40 mV as percent of compound-free control": 133}
{"compound": "C[C@@H](NC(=O)/C=C/c1ccccc1)c1cccc(N2CCOCC2)c1", "KCNQ2 current at -40 mV as percent of compound-free control": 96}
{"compound": "C[C@H](NC(=O)/C=C/c1ccccc1)c1cccc(N2CCOCC2)c1", "KCNQ2 current at -40 mV as percent of compound-free control": 163}
{"compound": "CC1CN(c2cccc([C@H](C)NC(=O)/C=C/c3ccccc3F)c2)CC(C)O1", "note": "(stereo partly specified)", "KCNQ2 current at -40 mV as percent of compound-free control": 135}
{"compound": "C[C@H](NC(=O)/C=C/c1ccccc1)c1cccc(N(C)C)c1", "KCNQ2 current at -40 mV as percent of compound-free control": 110}
{"compound": "COc1ccc(N2CCOCC2)cc1[C@H](C)NC(=O)/C=C/c1ccccc1", "KCNQ2 current at -40 mV as percent of compound-free control": 98}
{"compound": "C[C@H](NC(=O)/C=C/c1cc(F)ccc1F)c1cccc(N2CCOCC2)c1", "KCNQ2 current at -40 mV as percent of compound-free control": 102}
{"compound": "C[C@H](NC(=O)/C=C/c1ccccc1F)c1cccc(N2CCN(C)CC2)c1", "KCNQ2 current at -40 mV as percent of compound-free control": 107}
{"compound": "C[C@H](NC(=O)/C=C/c1ccccc1)c1ccc(F)c(N2CCOCC2)c1", "KCNQ2 current at -40 mV as percent of compound-free control": 129}
{"compound": "CC1CN(c2cccc([C@H](C)NC(=O)/C=C/c3ccccc3)c2)CC(C)O1", "note": "(stereo partly specified)", "KCNQ2 current at -40 mV as percent of compound-free control": 138}
